The subject of assay [1] is RAW 264.7 cells. In words: MTT assay, LPS-induced inflammation in RAW 264.7. The assay is classed as cell-based, murine. To be noted: RAW 264.7, pre-treatment 100 μM and 200 μM, then LPS; Fig. 4. The method in brief:
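Mouse RAW 264.7 macrophages kept in high-glucose DMEM with 10% heat-inactivated FBS and 1% penicillin–streptomycin at 37 °C, 5% CO2. Cells seeded at 5 × 10^5 cells per mL, pretreated 1 h with test compound (100 or 200 μM), then stimulated with […] for 24 h. Medium replaced; 0.5 mg mL−1 MTT for 3 h; formazan dissolved in DMSO; OD read at 540 nm. Percent inflammation derived by subtracting percent viability relative to control.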
(Formazan colour is commonly taken as a measure of viable cells.)

The next assay deals with Rhizopus arrhizus. In words: In vitro antifungal MIC, poison plate technique. It counts as cell-based.
In another assay the test system is Aspergillus niger. Briefly: In vitro antifungal MIC, poison plate technique. It counts as cell-based.
A further assay has as its system Pseudomonas aeruginosa. In words: In vitro antibacterial MIC determination. It counts as cell-based. Put shortly:
(§1)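 Bacteria grown on nutrient agar, subcultured to log phase in nutrient broth, then diluted in sterile saline to about 10^5–10^6 CFU mL−1. Test compounds diluted in acetone, DMSO or diethyl ether (ether preferred). Saturated disks placed on spread-plated inoculum and incubated at 37 °C for 24 h. MIC determined across different compound concentrations, with streptomycin as standard.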

A further assay relates to Escherichia coli. Briefly: In vitro antibacterial MIC determination. The assay is classed as cell-based. Put shortly:
as §1

Assay [2] deals with cotton pellet induced granuloma. In words: Cotton pellets induced granuloma assay. The assay is classed as in vivo. To be noted: rat, 100 mg kg^−1 p.o. for 8 d, mean ± SEM. Put shortly: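 Two sterile 10 mg cotton pellets implanted ventrally in rats, six per group. […] On day 9 rats were killed under excess ether. Pellets were freed of tissue and weighed wet, then dried at 55 °C for 6 h or to constant weight. Granuloma equals dry weight minus cotton weight. Mean ± SEM.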

A further assay has as its target T1, COX-2 (Ovis aries, UniProt P79208).
T1 sequence (P79208 17-603): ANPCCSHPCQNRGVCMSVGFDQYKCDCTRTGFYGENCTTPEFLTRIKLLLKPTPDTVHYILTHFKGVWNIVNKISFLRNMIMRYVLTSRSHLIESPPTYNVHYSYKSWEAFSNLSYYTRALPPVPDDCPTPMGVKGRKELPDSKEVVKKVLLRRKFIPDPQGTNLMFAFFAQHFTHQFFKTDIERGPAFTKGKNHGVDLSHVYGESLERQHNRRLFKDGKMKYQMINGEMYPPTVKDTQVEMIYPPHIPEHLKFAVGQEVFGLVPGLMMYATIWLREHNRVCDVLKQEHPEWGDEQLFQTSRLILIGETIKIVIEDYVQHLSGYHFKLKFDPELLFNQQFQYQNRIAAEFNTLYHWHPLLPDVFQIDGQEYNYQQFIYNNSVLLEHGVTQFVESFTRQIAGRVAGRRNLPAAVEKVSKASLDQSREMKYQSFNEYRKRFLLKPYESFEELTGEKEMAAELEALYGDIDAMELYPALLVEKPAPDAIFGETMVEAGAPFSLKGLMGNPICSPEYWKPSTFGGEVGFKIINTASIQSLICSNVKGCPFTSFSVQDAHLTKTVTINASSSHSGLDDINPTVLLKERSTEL
In words: Colorimetric COX. It counts as biochemical, ovine. To be noted: read-out: % inhibition of COX, COX-2.

The subject of assay [3] is RAW 264.7 cells. Briefly: Nitrite. It counts as cell-based, murine. To be noted: RAW 264.7, 100 μM and 200 μM pre-treatment; Fig. 5. Put shortly:
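RAW 264.7 cells (1 × 10^6) seeded in flasks and left to adhere overnight. Pretreated 1 h with test compound (100 or 200 μM), then 100 μM LPS for 24 h at 37 °C, 5% CO2. Supernatant mixed with an equal volume of Griess reagent (0.1% naphthylethylenediamine and 1% sulfanilamide, 1:1, in 5% phosphoric acid) for 10 min in the dark at room temperature; A540 read. Nitrite quantified from a NaNO2 standard curve (0.1–6.25 μM), expressed as μmol NO2−/mg protein. Triplicates.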

The target in the next assay is T2, COX-1 (Ovis aries, UniProt P05979).
T2 sequence (P05979 25-600): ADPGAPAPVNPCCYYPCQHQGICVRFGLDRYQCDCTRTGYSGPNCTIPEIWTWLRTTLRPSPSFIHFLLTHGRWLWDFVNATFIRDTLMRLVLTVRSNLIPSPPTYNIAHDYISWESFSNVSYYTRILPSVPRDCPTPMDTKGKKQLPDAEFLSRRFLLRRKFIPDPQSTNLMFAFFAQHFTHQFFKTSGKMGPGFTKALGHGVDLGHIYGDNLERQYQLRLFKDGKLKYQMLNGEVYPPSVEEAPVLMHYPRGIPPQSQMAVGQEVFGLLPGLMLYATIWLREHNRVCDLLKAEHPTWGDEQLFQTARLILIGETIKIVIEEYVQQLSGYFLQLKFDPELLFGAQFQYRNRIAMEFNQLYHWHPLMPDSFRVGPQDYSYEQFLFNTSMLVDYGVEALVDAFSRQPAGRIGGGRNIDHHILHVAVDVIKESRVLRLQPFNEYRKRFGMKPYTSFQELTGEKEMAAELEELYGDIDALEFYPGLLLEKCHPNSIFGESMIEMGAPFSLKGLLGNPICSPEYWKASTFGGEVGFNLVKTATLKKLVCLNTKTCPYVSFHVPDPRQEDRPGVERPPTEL
Briefly: Colorimetric COX. It counts as biochemical, ovine. To be noted: read-out: % inhibition of COX, COX-1.

A further assay concerns Staphylococcus aureus. In words: In vitro antibacterial MIC determination. It counts as cell-based. Put shortly: as §1
Another assay concerns Bacillus subtillis. In words: In vitro antibacterial MIC determination. It counts as cell-based. Put shortly: as §1
The test system of assay [4] is carrageenan-induced paw edema. In words: Carrageenan induced hind paw edema assay. It counts as in vivo. To be noted: rat, 100 mg kg^−1 p.o., mean ± SEM. The method in brief: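 Rats, six per group, acclimatized one week (25 ± 2 °C, 12 h light/dark, standard pellets, water ad libitum). […] Paw volume measured by plethysmometer displacement to the lateral malleolus at 1, 3 and 6 h. Mean ± SEM.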

Another assay has as its system Aspergillus flavus. Briefly: In vitro antifungal MIC, poison plate technique. It counts as cell-based.

We go through four compounds from article PMC8694313 (RSC Advances, 2021).

≈ marks a conversion by molar mass, not a printed value.

One may read the MIC as the lowest concentration that inhibits growth of the organism. Low values mean greater potency, high ones weaker potency. As a reminder, the inhibition is the percentage by which the read-out fell short of the control.

As to `O=S(=O)(NC[C@@H](O)[C@@H]1CCc2cc(F)ccc2O1)c1ccc(Br)cc1` [Compound 8b, 4-Bromo-N-((R)-2-((S)-6-fluorochroman-2-yl)-2-hydroxyethyl)benzenesulfonamide], the “anti-inflammatory activity against LPS induced cell death / inflammation (MTT)” value in the assay on RAW 264.7 cells [1] is given as “strong anti-inflammatory activity”. The MIC with Rhizopus arrhizus came out at 20.2 ± 0.65 µg/mL (≈ 47 µM); against Aspergillus niger it was 20.4 ± 0.87 µg/mL (≈ 47.4 µM); with Pseudomonas aeruginosa it was 22.4 ± 0.4 µg/mL (≈ 52.1 µM); in the assay with Escherichia coli, 12.7 ± 0.87 µg/mL (≈ 29.5 µM); in the assay on Staphylococcus aureus, 17.9 ± 0.61 µg/mL (≈ 41.6 µM); with Bacillus subtillis, 15.08 ± 0.08 µg/mL (≈ 35 µM). In addition, in the assay on Aspergillus flavus, the MIC was found to be 17.81 ± 0.16 µg/mL (≈ 41.4 µM). In assay [2], the “Weight, Dry (cotton pellet)” value was determined as 84.10 ± 1.67 mg. The “Weight, Wet (cotton pellet)” value in [2] was 182.50 ± 1.77 mg. In addition, the figures for the inhibition at 100 µM at COX-2 and at COX-1 were 34.4 ± 0.66% and 46.1 ± 0.22%, respectively. The inhibition at 200 µM came to 60.04 ± 0.24% on COX-2 and 68.78 ± 0.43% on COX-1. The “inhibition of LPS-induced NO production” value in the assay with RAW 264.7 cells [3] is given as “strong inhibition”. Also, the Paw volume in [4] (1 h after carrageenan) was 0.52 ± 0.18 mL; in [4] (3 h after carrageenan), 0.80 ± 0.38 mL; in assay [4] (6 h after carrageenan), 1.06 ± 0.27 mL.
Consider `O=S(=O)(NC[C@@H](O)[C@@H]1CCc2cc(F)ccc2O1)c1cccc(C(F)(F)F)c1` [Compound 8e, N-((R)-2-((S)-6-Fluorochroman-2-yl)-2-hydroxyethyl)-3-(trifluoromethyl)benzenesulfonamide], for which the “anti-inflammatory activity against LPS induced cell death / inflammation (MTT)” value with RAW 264.7 cells [1] is reported as “strong anti-inflammatory activity”. Also, the MIC was 16.6 ± 0.52 µg/mL (≈ 39.7 µM) in the assay on Rhizopus arrhizus; 11.7 ± 0.35 µg/mL (≈ 27.9 µM) in the assay on Aspergillus niger; 26.7 ± 0.88 µg/mL (≈ 63.7 µM) in the assay with Pseudomonas aeruginosa; 26.3 ± 0.28 µg/mL (≈ 62.6 µM) with Escherichia coli; 20.4 ± 0.62 µg/mL (≈ 48.7 µM) in the assay on Staphylococcus aureus; 19.7 ± 0.36 µg/mL (≈ 46.9 µM) in the assay on Bacillus subtillis. In addition, the minimal inhibitory concentration (MIC) in the assay on Aspergillus flavus was 14.1 ± 0.55 µg/mL (≈ 33.6 µM). In addition, in assay [2], the “Weight, Dry (cotton pellet)” value amounted to 76.45 ± 1.95 mg. Also, the “Weight, Wet (cotton pellet)” value in assay [2] worked out at 152.40 ± 1.57 mg. Besides, the inhibition at 100 µM on COX-2 is 35.55 ± 0.22%; on COX-1, 48.4 ± 0.84%. Also, the figures for the inhibition at 200 µM at COX-2 and at COX-1 were 57.72 ± 0.36% and 71.55 ± 0.15%, respectively. The “inhibition of LPS-induced NO production” value in the assay on RAW 264.7 cells [3] was “strong inhibition”. The Paw volume is 0.68 ± 0.96 mL in assay [4] (1 h after carrageenan), 0.74 ± 0.29 mL in assay [4] (3 h after carrageenan) and 1.19 ± 0.65 mL in assay [4] (6 h after carrageenan).
Turning to `O=S(=O)(NC[C@@H](O)[C@@H]1CCc2cc(F)ccc2O1)c1cccs1` [Compound 8c, N-((R)-2-((S)-6-Fluorochroman-2-yl)-2-hydroxyethyl)thiophene-2-sulfonamide], the “anti-inflammatory activity against LPS induced cell death / inflammation (MTT)” value in the assay with RAW 264.7 cells [1] was “strong anti-inflammatory activity”. For the same compound, the MIC was 22.2 ± 0.83 µg/mL (≈ 62.2 µM) against Rhizopus arrhizus; 18.1 ± 0.46 µg/mL (≈ 50.6 µM) against Aspergillus niger; 22.2 ± 0.63 µg/mL (≈ 62.1 µM) in the assay with Pseudomonas aeruginosa; 17.1 ± 0.47 µg/mL (≈ 47.9 µM) in the assay with Escherichia coli; 19.7 ± 0.62 µg/mL (≈ 55 µM) in the assay with Staphylococcus aureus; 21.6 ± 0.44 µg/mL (≈ 60.4 µM) in the assay with Bacillus subtillis. The same compound registered a minimal inhibitory concentration (MIC) against Aspergillus flavus of 16.7 ± 0.7 µg/mL (≈ 46.8 µM). For the same compound, the “Weight, Dry (cotton pellet)” value in [2] was determined as 91.30 ± 1.72 mg. Besides, in assay [2], the “Weight, Wet (cotton pellet)” value came out at 148.62 ± 1.85 mg. The results for the inhibition at 100 µM at COX-2 and on COX-1 were 40.4 ± 0.1% and 51.1 ± 0.62%, respectively. Also, the inhibition at 200 µM at COX-2 was 61.2 ± 0.72%; on COX-1, 70.07 ± 0.7%. The “inhibition of LPS-induced NO production” value with RAW 264.7 cells [3] is recorded as “strong inhibition”. Besides, the results for the Paw volume in [4] (1 h after carrageenan), in assay [4] (3 h after carrageenan) and in assay [4] (6 h after carrageenan) were 0.60 ± 0.64 mL, 0.88 ± 0.31 mL and 1.11 ± 0.13 mL, respectively.
In the case of `O=S(=O)(NC[C@@H](O)[C@@H]1CCc2cc(F)ccc2O1)c1ccc(F)cc1F` [Compound 8f, N-((R)-2-((S)-6-Fluorochroman-2-yl)-2-hydroxyethyl)-2,4-difluorobenzenesulfonamide], the “anti-inflammatory activity against LPS induced cell death / inflammation (MTT)” value in the assay with RAW 264.7 cells [1] is on record as “strong anti-inflammatory activity”. For the same compound, the MIC against Rhizopus arrhizus came to 19 ± 0.2 µg/mL (≈ 49.2 µM); against Aspergillus niger, 15.7 ± 0.69 µg/mL (≈ 40.4 µM); against Pseudomonas aeruginosa it was 26.8 ± 0.55 µg/mL (≈ 69.3 µM); against Escherichia coli, 24.1 ± 1.02 µg/mL (≈ 62.1 µM); against Staphylococcus aureus, 19.9 ± 0.66 µg/mL (≈ 51.3 µM); against Bacillus subtillis it was 16.2 ± 0.94 µg/mL (≈ 41.9 µM). The same compound displayed a minimum inhibitory concentration (MIC) in the assay on Aspergillus flavus of 16.2 ± 0.82 µg/mL (≈ 41.8 µM). Further, the “Weight, Dry (cotton pellet)” value in assay [2] was found to be 70.66 ± 2.33 mg. Besides, the “Weight, Wet (cotton pellet)” value in assay [2] was 139.82 ± 2.42 mg. Besides, the inhibition at 100 µM on COX-2 stood at 28.7 ± 0.07%; at COX-1, 33.9 ± 1.06%. For the same compound, the inhibition at 200 µM on COX-2 amounted to 52.1 ± 0.78%; at COX-1, 73.85 ± 0.54%. Moreover, the “inhibition of LPS-induced NO production” value with RAW 264.7 cells [3] is “strong inhibition”. For the same compound, the figures for the Paw volume in [4] (1 h after carrageenan), in assay [4] (3 h after carrageenan) and in assay [4] (6 h after carrageenan) were 0.62 ± 0.10 mL, 0.86 ± 0.32 mL and 1.10 ± 0.13 mL, respectively.
